# Laboratory results as given in ChEMBL document CHEMBL2331091, “Synthesis and pharmacological evaluation of some novel 2-(5-hydroxy-5-trifluoromethyl-4,5-dihydropyrazol-1-yl)-4-(coumarin-3-yl)thiazoles” (2013).
# The source made the active and inactive calls. The calls are words filed in the database; no cut-off is given here.
# Key:
# Format in all cases: functional
# Pseudomonas aeruginosa [1] = assay: Antibacterial activity against Pseudomonas aeruginosa assessed as growth inhibition at 37 degC after overnight incubation by agar well diffusion method
# Proteus mirabilis [2] = assay: Antibacterial activity against Proteus mirabilis assessed as growth inhibition at 37 degC after overnight incubation by agar well diffusion method
# Klebsiella aerogenes [3] = assay: Antibacterial activity against Klebsiella aerogenes assessed as growth inhibition at 37 degC after overnight incubation by agar well diffusion method
# [4] = system: Staphylococcus epidermidis; assay: Antibacterial activity against Staphylococcus epidermidis assessed as growth inhibition at 37 degC after overnight incubation by agar well diffusion method
# Bacillus subtilis [5] = assay: Antibacterial activity against Bacillus subtilis assessed as growth inhibition at 37 degC after overnight incubation by agar well diffusion method
# Staphylococcus aureus [6] = assay: Antibacterial activity against Staphylococcus aureus assessed as growth inhibition at 37 degC after overnight incubation by agar well diffusion method
# Pseudomonas aeruginosa [7] = assay: Antibacterial activity against Pseudomonas aeruginosa assessed as diameter of growth inhibition zone at 2 mg/ml at 37 degC after 24 hrs by agar well diffusion method; settings: for zone of inhibition at 2000 µg/mL: read-out: DIZ
# Proteus mirabilis [8] = assay: Antibacterial activity against Proteus mirabilis assessed as diameter of growth inhibition zone at 2 mg/ml at 37 degC after 24 hrs by agar well diffusion method; settings: for zone of inhibition at 2000 µg/mL: read-out: DIZ
# Escherichia coli [9] = assay: Antibacterial activity against Escherichia coli assessed as diameter of growth inhibition zone at 2 mg/ml at 37 degC after 24 hrs by agar well diffusion method; settings: for zone of inhibition at 2000 µg/mL: read-out: DIZ
# Klebsiella aerogenes [10] = assay: Antibacterial activity against Klebsiella aerogenes assessed as diameter of growth inhibition zone at 2 mg/ml at 37 degC after 24 hrs by agar well diffusion method; settings: for zone of inhibition at 2000 µg/mL: read-out: DIZ
# [11] = system: Staphylococcus epidermidis; assay: Antibacterial activity against Staphylococcus epidermidis assessed as diameter of growth inhibition zone at 2 mg/ml at 37 degC after 24 hrs by agar well diffusion method; settings: read-out: DIZ
# Bacillus subtilis [12] = assay: Antibacterial activity against Bacillus subtilis assessed as diameter of growth inhibition zone at 2 mg/ml at 37 degC after 24 hrs by agar well diffusion method; settings: for zone of inhibition at 2000 µg/mL: read-out: DIZ
# Staphylococcus aureus [13] = assay: Antibacterial activity against Staphylococcus aureus assessed as diameter of growth inhibition zone at 2 mg/ml at 37 degC after 24 hrs by agar well diffusion method; settings: read-out: DIZ
# Escherichia coli [14] = assay: Antibacterial activity against Escherichia coli assessed as growth inhibition at 37 degC after overnight incubation by agar well diffusion method
# Rattus norvegicus [15] = assay: Antiinflammatory activity in Wistar albino rat assessed as inhibition of carrageenan-induced paw edema at 50 mg/kg, po administered 30 mins prior to carrageenan challenge measured after 4 hrs by plethysmometer analysis
# Procedure, shortened: (§1)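 Male Wistar albino rats, 200-250 g, five per group, fasted from 12 h before and during the test. Compounds were given orally at 50 mg/kg 30 min before sub-plantar injection of 0.1 ml 1% carrageenan in 0.9% saline into the left hind paw. Tween 80 vehicle controls. Paw volume was read by plethysmometer up to the tibiotarsal mark at 0-4 h. Results are mean ± SEM and % inhibition, ANOVA and Dunnett's test.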
# Rattus norvegicus [16] = assay: Antiinflammatory activity in Wistar albino rat assessed as inhibition of carrageenan-induced paw edema at 50 mg/kg, po administered 30 mins prior to carrageenan challenge measured after 3 hrs by plethysmometer analysis; procedure, shortened: as §1
# Rattus norvegicus [17] = assay: Antiinflammatory activity in Wistar albino rat assessed as inhibition of carrageenan-induced paw edema at 50 mg/kg, po administered 30 mins prior to carrageenan challenge measured after 2 hrs by plethysmometer analysis; procedure, shortened: as §1
# Rattus norvegicus [18] = assay: Antiinflammatory activity in Wistar albino rat assessed as inhibition of carrageenan-induced paw edema at 50 mg/kg, po administered 30 mins prior to carrageenan challenge measured after 1 hr by plethysmometer analysis; procedure, shortened: as §1
# Rattus norvegicus [19] = assay: Antiinflammatory activity in Wistar albino rat assessed as inhibition of carrageenan-induced paw edema at 10 mg/kg, po administered 30 mins prior to carrageenan challenge measured after 4 hrs by plethysmometer analysis
# Rattus norvegicus [20] = assay: Antiinflammatory activity in Wistar albino rat assessed as inhibition of carrageenan-induced paw edema at 10 mg/kg, po administered 30 mins prior to carrageenan challenge measured after 3 hrs by plethysmometer analysis
# Rattus norvegicus [21] = assay: Antiinflammatory activity in Wistar albino rat assessed as inhibition of carrageenan-induced paw edema at 10 mg/kg, po administered 30 mins prior to carrageenan challenge measured after 2 hrs by plethysmometer analysis
# Rattus norvegicus [22] = assay: Antiinflammatory activity in Wistar albino rat assessed as inhibition of carrageenan-induced paw edema at 10 mg/kg, po administered 30 mins prior to carrageenan challenge measured after 1 hr by plethysmometer analysis
Compound,MIC (Pseudomonas aeruginosa [1]) [µg/mL],MIC (Proteus mirabilis [2]) [µg/mL],MIC (Klebsiella aerogenes [3]) [µg/mL],MIC [4] [µg/mL],MIC (Bacillus subtilis [5]) [µg/mL],MIC (Staphylococcus aureus [6]) [µg/mL],MIC (Escherichia coli [14]) [µg/mL],zone of inhibition at 2000 µg/mL (Pseudomonas aeruginosa [7]) [mm],zone of inhibition at 2000 µg/mL (Proteus mirabilis [8]) [mm],zone of inhibition at 2000 µg/mL (Klebsiella aerogenes [10]) [mm],zone of inhibition at 2000 µg/mL [11] [mm],zone of inhibition at 2000 µg/mL (Bacillus subtilis [12]) [mm],zone of inhibition at 2000 µg/mL (Staphylococcus aureus [13]) [mm],zone of inhibition at 2000 µg/mL (Escherichia coli [9]) [mm],diameter of the inhibition zone (DIZ) (Pseudomonas aeruginosa [7]),diameter of the inhibition zone (DIZ) (Proteus mirabilis [8]),inhibition in vivo at 50 mg/kg (Rattus norvegicus [15]) [%],inhibition in vivo at 50 mg/kg (Rattus norvegicus [16]) [%],inhibition in vivo at 50 mg/kg (Rattus norvegicus [17]) [%],inhibition in vivo at 50 mg/kg (Rattus norvegicus [18]) [%],other results
O=c1oc2ccc(Br)cc2cc1-c1csc(N2N=C(c3ccc(Cl)cc3)C[C@@]2(O)C(F)(F)F)n1,128,16,8,512,512,128,,8.1,15.1,13,12.5,10.3,2,,,,,,,,diameter of the inhibition zone (DIZ) (Escherichia coli [9]): inactive
C=CC1=C(C(=O)O)N2C(=O)[C@@H](NC(=O)/C(=N\OCC(=O)O)c3csc(N)n3)[C@H]2SC1 [CEFIXIME],2,2,2,2,2,2,2,10,20,15,22,26,3.9,14.1,,,,,,,
O=c1oc2ccc(Cl)cc2cc1-c1csc(N2N=C(C(F)(F)F)C[C@@]2(O)C(F)(F)F)n1,,,,,,,,,,,,,,,,,41.1,54.5,63.3,85.9,
COc1ccc2c(c1)c(CC(=O)O)c(C)n2C(=O)c1ccc(Cl)cc1 [INDOMETHACIN],,,,,,,,,,,,,,,,,,,,,inhibition in vivo at 10 mg/kg (Rattus norvegicus [19]): 86.5%; inhibition in vivo at 10 mg/kg (Rattus norvegicus [20]): 80.9%; inhibition in vivo at 10 mg/kg (Rattus norvegicus [21]): 84.2%; inhibition in vivo at 10 mg/kg (Rattus norvegicus [22]): 94.4%
O=c1oc2ccccc2cc1-c1csc(N2N=C(C(F)(F)F)C[C@@]2(O)C(F)(F)F)n1,,,,,,,,,,,,,,,,,37.9,64.8,79.2,83.1,
O=c1oc2ccccc2cc1-c1csc(N2N=C(c3ccc(Br)cc3)C[C@@]2(O)C(F)(F)F)n1,,,,,,,,,,,,,,,,,25.2,35.5,70.8,76.1,
O=c1oc2ccc(Br)cc2cc1-c1csc(N2N=C(C(F)(F)F)C[C@@]2(O)C(F)(F)F)n1,128,16,512,16,8,64,128,9.13,17.2,11,20.1,25,3.13,11.9,,,,,,,

# Continued, in another order:
MIC (Pseudomonas aeruginosa [1]) [µg/mL],MIC (Proteus mirabilis [2]) [µg/mL],MIC (Klebsiella aerogenes [3]) [µg/mL],MIC [4] [µg/mL],MIC (Bacillus subtilis [5]) [µg/mL],MIC (Staphylococcus aureus [6]) [µg/mL],MIC (Escherichia coli [14]) [µg/mL],Compound,zone of inhibition at 2000 µg/mL (Pseudomonas aeruginosa [7]) [mm],zone of inhibition at 2000 µg/mL (Proteus mirabilis [8]) [mm],zone of inhibition at 2000 µg/mL (Klebsiella aerogenes [10]) [mm],zone of inhibition at 2000 µg/mL [11] [mm],zone of inhibition at 2000 µg/mL (Bacillus subtilis [12]) [mm],zone of inhibition at 2000 µg/mL (Staphylococcus aureus [13]) [mm],zone of inhibition at 2000 µg/mL (Escherichia coli [9]) [mm],diameter of the inhibition zone (DIZ) (Pseudomonas aeruginosa [7]),diameter of the inhibition zone (DIZ) (Proteus mirabilis [8]),inhibition in vivo at 50 mg/kg (Rattus norvegicus [15]) [%],inhibition in vivo at 50 mg/kg (Rattus norvegicus [16]) [%],inhibition in vivo at 50 mg/kg (Rattus norvegicus [17]) [%],inhibition in vivo at 50 mg/kg (Rattus norvegicus [18]) [%],other results
,,512,512,,128,256,O=c1oc2ccc(Br)cc2cc1-c1csc(N2N=C(c3ccc(Br)cc3)C[C@@]2(O)C(F)(F)F)n1,,,10.5,13.1,,2.03,10,inactive,inactive,,,,,diameter of the inhibition zone (DIZ) (Bacillus subtilis [12]): inactive
,,,512,,64,,O=c1oc2ccc(Cl)cc2cc1-c1csc(N2N=C(c3ccc(Cl)cc3)C[C@@]2(O)C(F)(F)F)n1,,,,11.2,,4.13,,inactive,inactive,31.5,42.1,62.5,73.2,diameter of the inhibition zone (DIZ) (Escherichia coli [9]): inactive; diameter of the inhibition zone (DIZ) (Klebsiella aerogenes [10]): inactive; diameter of the inhibition zone (DIZ) (Bacillus subtilis [12]): inactive
,,,64,,32,,O=c1oc2ccc(Cl)cc2cc1-c1csc(N2N=C(c3ccc(F)cc3)C[C@@]2(O)C(F)(F)F)n1,,,,14,,4.93,,inactive,inactive,,,,,diameter of the inhibition zone (DIZ) (Escherichia coli [9]): inactive; diameter of the inhibition zone (DIZ) (Klebsiella aerogenes [10]): inactive; diameter of the inhibition zone (DIZ) (Bacillus subtilis [12]): inactive
32,4,8,64,512,16,2,O=c1oc2ccccc2cc1-c1csc(N2N=C(c3ccc(Cl)cc3)C[C@@]2(O)C(F)(F)F)n1,8.1,15.2,10.1,15.1,15.7,4.5,13.1,,,55.4,48,82.5,77.5,
,,256,64,512,128,512,O=c1oc2ccc(Br)cc2cc1-c1csc(N2N=C(c3ccc(F)cc3)C[C@@]2(O)C(F)(F)F)n1,,,11,14,12.4,1.87,11,inactive,inactive,,,,,
32,4,8,64,512,32,2,O=c1oc2ccccc2cc1-c1csc(N2N=C(c3ccc(F)cc3)C[C@@]2(O)C(F)(F)F)n1,7.87,17,12.1,14,12,3.96,13,,,18,22.3,56.7,74.7,
,,,512,,64,,O=c1oc2ccc(Cl)cc2cc1-c1csc(N2N=C(c3ccc(Br)cc3)C[C@@]2(O)C(F)(F)F)n1,,,,11.2,,2.07,,inactive,inactive,,,,,diameter of the inhibition zone (DIZ) (Escherichia coli [9]): inactive; diameter of the inhibition zone (DIZ) (Klebsiella aerogenes [10]): inactive; diameter of the inhibition zone (DIZ) (Bacillus subtilis [12]): inactive
